Calls of active or inactive are those of the source. The rule behind the calls is not given here.
Key:
Canis familiaris [1] = experiment: The changes in canine renal function that were monitored over the 2-h interval following 20 umol/kg renal arterial administration; no change; assay type: functional, organism-based; details: Canis lupus familiaris
Canis familiaris [2] = experiment: The changes in canine renal function that were monitored over the 2-h interval following 73 umol/kg intravenous administration.; assay type: functional, Canis lupus familiaris
Method in brief: (§1)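 Dogs received the maleimide into the jugular vein at 73.0 or 146 µmol/kg over 10 min, dissolved in 0.9% saline with an equivalent amount of NaHCO3. Urine was collected in 10-min periods for 2 h. Read-outs were urine flow, urinary pH, GFR (inulin clearance), and Na, K (flame photometry) and Cl excretion. Each value is the change from the immediately preceding pretreatment period, analysed by Dunnett's test.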

Canis familiaris [3] = experiment: The changes in canine renal function that were monitored over the 2-h interval following 20 umol/kg renal arterial administration; NC=no change; assay type: functional, organism-based; details: Canis lupus familiaris
Canis familiaris [4] = experiment: The changes in canine renal function that were monitored over the 2-h interval following 146 umol/kg intravenous administration.; assay type: functional, Canis lupus familiaris; method in brief: as §1
[5] = Half life period with Glutathione (GSH); activity expressed in terms of rx, no rx means no reaction; assay type: ADME
[6] = Half life period with L-Lys; activity expressed in terms of rx, no rx means no reaction; assay type: ADME

Structure (SMILES)	Change (Canis familiaris [1])	further results
CC1=C(C)C(=O)N(c2ccc(C(=O)O)cc2)C1=O	inactive	
O=C(O)CNC(=O)c1ccc(N2C(=O)C=CC2=O)cc1		Change (Canis familiaris [2]): ~-5; Change (Canis familiaris [3]): inactive
CC1=CC(=O)N(c2ccc(C(=O)O)cc2C)C1=O	inactive	Change (Canis familiaris [4]): 5
O=C(O)c1ccc(N2C(=O)C=CC2=O)cc1	inactive	
CC1=CC(=O)N(c2ccc(C(=O)NCC(=O)O)cc2)C1=O	inactive	
CC1=C(C)C(=O)N(c2ccc(C(=O)NCC(=O)O)cc2)C1=O	inactive	T1/2 [5]: No RX; T1/2 [6]: No RX
CC1=CC(=O)N(c2ccc(C(=O)O)cc2)C1=O	inactive	
